Assays:
[1] = The hypoglycemic activity in diabetic KK mice, activity expressed as % decrease in blood glucose (18 h); assay type: functional, Mus musculus
In short: (§1)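 Nonfasting diabetic KK mice, n = 3, received 1 mg/kg immediately after the first blood sampling and again 18 h later. Tail-vein plasma was taken 18 and 21 h after the first dose, and glucose was measured. Activity (%) = (control PG − treated PG)/control PG × 100; mean ± SEM.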

[2] = The hypoglycemic activity in diabetic KK mice, activity expressed as % decrease in blood glucose (21h); assay type: functional, Mus musculus; in short: as §1
3T3-L1 = test: Stimulation of adipogenesis in 3T3-L1 cells is expressed as concentration equivalent to the [ 1-14C] uptake counts after treatment with 0.2 ug/mL troglitazone; assay type: functional, Mus musculus
In short: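 Mouse 3T3-L1 preadipocytes were grown to confluence on collagen-coated wells, then given differentiation medium (5% FBS, 100 ng/mL insulin, 0.1 mM IBMX, dexamethasone) plus compound (DMSO 0.1% v/v final) for 4 days. This was followed by maintenance medium (5% FBS, insulin) for 2 days. Cells were then pulsed 1 h with 7.4 kBq/mL [1-14C]acetic acid, washed, and counted by scintillation.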

[3] = Area under the curve for fumarate salt was evaluated in F344 Rats.; assay type: ADME, organism-based; details: F344, rat, in vivo
In short: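 Single oral dose of 25 mg/kg to F344 rats; AUC (µg·h/mL) reported as mean ± SEM, n = 3.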

Rattus norvegicus [4] = test: Heart wt absolute in two week oral toxicity test in male F344/DuCrj rats after 50 mg/kg dose; assay type: functional
In short: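 Seven-week-old male rats, n = 5/group, dosed by gavage at 50 mg/kg for 2 weeks as a suspension in 0.5% carboxymethylcellulose sodium in water; controls received vehicle alone. At termination rats were ether-anaesthetized and exsanguinated via the abdominal aorta, and the heart was excised and weighed. Relative weight = absolute weight/100 g final body weight. Mean ± SE; Student's t-test against control.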

Rattus norvegicus [5] = test: Relative wt in two week oral toxicity test in male F344/DuCrj rats after 50 mg/kg dose; assay type: functional
In short: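 Seven-week-old male F344/DuCrj rats, n = 5/group; compound suspended in 0.5% carboxymethylcellulose sodium in water, given by gavage at 50 mg/kg for 2 weeks; controls got vehicle alone. At termination, ether anaesthesia and exsanguination via abdominal aorta; heart and major organs excised and weighed. Relative weight = organ weight/100 g final body weight; mean ± SE, Student's t-test vs control.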

Structure (SMILES) | Decrease [1] [%] | Decrease [2] [%] | EC (3T3-L1) [µM] | AUC [3] [ng·h/mL] | Absolute heart weight, % of control (Rattus norvegicus [4]) [%] | Heart weight absolute (Rattus norvegicus [4]) [g] | Control (Rattus norvegicus [5]) [%] | Relative (Rattus norvegicus [5]) [g %]
CCOc1ccc2nc(COc3ccc(CC4SC(=O)NC4=O)cc3)n(C)c2n1 (centres undefined) | 29.7 | 23.6 | 0.078 |  |  |  |  | 
COc1ccc2nc(COc3ccc(CC4SC(=O)NC4=O)cc3)n(C)c2n1.Cl (centres undefined) | 14.8 | 1 | 0.11 | 141000 | 111 | 0.68 | 106 | 0.33
O=C1NC(=O)C(Cc2ccc(OCc3nc4cccnc4n3Cc3ccc(Cl)cc3)cc2)S1 (centres undefined) |  | -8.5 | 0.71 |  |  |  |  | 
Cn1c(COc2ccc(CC3SC(=O)NC3=O)cc2)nc2ccc(Cl)nc21 (centres undefined) |  | 47.6 | 0.0009 |  | 123 | 0.74 | 116 | 0.37
Cn1c(COc2ccc(CC3SC(=O)NC3=O)cc2)nc2cc(Cl)cnc21 (centres undefined) |  | 49.7 | 0.16 |  |  |  |  | 
Cn1c(COc2ccc(CC3SC(=O)NC3=O)cc2)nc2ccc(Sc3ccccc3)nc21 (centres undefined) | -21.2 | 14.7 | 0.067 |  |  |  |  | 
Cn1c(COc2ccc(CC3SC(=O)NC3=O)cc2)nc2cc(Br)cnc21 (centres undefined) |  | 6.2 | 0.34 |  |  |  |  | 
O=C1NC(=O)C(Cc2ccc(OCc3nc4ccc[nH]c-4n3)cc2)S1 (centres undefined) | 13.9 | 7.4 | 8.18 |  |  |  |  | 
Cn1c(Oc2ccc(CC3SC(=O)NC3=O)cc2)nc2cccnc21 (centres undefined) | -7 | 3.6 | 1.35 |  |  |  |  | 
Cc1cc(C)c2nc(COc3ccc(CC4SC(=O)NC4=O)cc3)n(C)c2n1 (centres undefined) | 9.5 | 9.5 | 0.22 |  |  |  |  | 
Cn1c(COc2ccc(CC3SC(=O)NC3=O)cc2)nc2ccc(-c3ccccc3)nc21 (centres undefined) | 15.5 | 38.1 | 0.36 |  |  |  |  | 
COc1ccc2nc(COc3ccc(CC4SC(=O)NC4=O)cc3)n(C)c2n1 (centres undefined) | 3.6 | 2.9 | 0.08 | 11900 |  |  |  | 
CCn1c(COc2ccc(CC3SC(=O)NC3=O)cc2)nc2cccnc21 (centres undefined) | -19.5 | 2.4 | 1.07 |  |  |  |  | 
O=C1NC(=O)C(Cc2ccc(OCc3nc4cccnc4n3Cc3ccc(-c4ccccc4)cc3)cc2)S1 (centres undefined) | 3.8 | 11.4 | 0.92 |  |  |  |  | 
Cn1c(CCCOc2ccc(CC3SC(=O)NC3=O)cc2)nc2cccnc21 (centres undefined) | -3 | -9.3 | 0.081 |  |  |  |  | 
Cn1c(CCOc2ccc(CC3SC(=O)NC3=O)cc2)nc2cccnc21 (centres undefined) | -5.6 | 13 | 0.65 |  |  |  |  | 
O=C1NC(=O)C(Cc2ccc(OCc3cn4ccccc4n3)cc2)S1 (centres undefined) | 5.9 | 12.7 | 5.09 |  |  |  |  | 
CN(CCOc1ccc(CC2SC(=O)NC2=O)cc1)c1ccccn1 (centres undefined) [ROSIGLITAZONE] | 21.7 | 14.6 | 0.09 |  | 119 | 0.76 | 113 | 0.36
Cn1c(COc2ccc(CC3SC(=O)NC3=O)cc2)nc2ccc(O)nc21 (centres undefined) | -30.6 | -3.2 | 1.98 |  |  |  |  | 
Cn1c(COc2ccc(CC3SC(=O)NC3=O)cc2)nc2cc(C(F)(F)F)cnc21 (centres undefined) | -0.7 | -26.4 | 0.073 |  |  |  |  | 
Cn1c(COc2ccc(CC3SC(=O)NC3=O)cc2)nc2cccnc21 (centres undefined) |  | 27.6 | 0.13 |  | 128 | 0.78 | 116 | 0.36
Cc1ccnc2c1nc(COc1ccc(CC3SC(=O)NC3=O)cc1)n2C (centres undefined) | -18.2 | -6.9 | 0.37 |  |  |  |  | 
Cn1c(COc2ccc(CC3SC(=O)NC3=O)cc2)nc2ccc(OCc3ccccc3)nc21 (centres undefined) | 20.3 | 18.8 | 0.067 |  |  |  |  | 
O=C1NC(=O)C(Cc2ccc(OCc3nc4cccnc4n3-c3ccccc3)cc2)S1 (centres undefined) | 3.9 | -3.4 | 2.56 |  |  |  |  | 
COc1ccc2nc(COc3ccc(CC4SC(=O)NC4=O)cc3)n(C)c2n1.O=C(O)/C=C/C(=O)O (centres undefined) |  |  |  | 36400 |  |  |  | 
CC(C)Oc1ccc2nc(COc3ccc(CC4SC(=O)NC4=O)cc3)n(C)c2n1 (centres undefined) | 14.6 | -0.2 | 0.075 |  |  |  |  | 

Source: ChEMBL document CHEMBL1133611, “Molecular design, synthesis, and hypoglycemic activity of a series of thiazolidine-2,4-diones” (J Med Chem, 2000)
